“And” between values parts separate entries of the source, which are not always exact repeats. Identical values can stand only once.

Series [1] addresses T1, Amine oxidase [flavin-containing] B (Mus musculus, UniProt Q8BW75).
T1 sequence (Q8BW75 whole entry): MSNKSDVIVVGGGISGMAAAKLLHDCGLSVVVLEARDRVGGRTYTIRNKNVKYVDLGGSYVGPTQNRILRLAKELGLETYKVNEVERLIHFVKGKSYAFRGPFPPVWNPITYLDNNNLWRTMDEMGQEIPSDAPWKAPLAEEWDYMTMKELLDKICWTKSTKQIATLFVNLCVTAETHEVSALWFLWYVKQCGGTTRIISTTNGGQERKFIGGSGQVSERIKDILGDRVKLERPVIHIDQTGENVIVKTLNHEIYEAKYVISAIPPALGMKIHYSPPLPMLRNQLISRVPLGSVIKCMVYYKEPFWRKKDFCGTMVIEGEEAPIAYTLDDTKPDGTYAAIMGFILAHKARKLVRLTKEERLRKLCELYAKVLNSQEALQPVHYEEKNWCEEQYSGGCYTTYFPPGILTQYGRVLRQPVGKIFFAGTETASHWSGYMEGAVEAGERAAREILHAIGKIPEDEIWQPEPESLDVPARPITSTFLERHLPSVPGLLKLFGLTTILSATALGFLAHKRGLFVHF
Description: The ability (25 umol/kg/day) to inactivate monoamine oxidase B (MAO-B) was tested on brain mitochondrial membranes of mice, for 3 day. The series is classed as functional. Particulars: 72 h.

A short description of series [2]: Residual activity was obtained. The series is classed as functional.
Series [3] is described as follows: Ratio of activities of MAO-B / MAO-A. Type of series: functional.
Series [4] has as its target T2, Monoamine oxidase (Mus musculus, UniProt Q8BW75+Q64133).
T2 sequence (Q8BW75 whole entry): T1 sequence (Q8BW75 whole entry)
T2 sequence (Q64133 whole entry): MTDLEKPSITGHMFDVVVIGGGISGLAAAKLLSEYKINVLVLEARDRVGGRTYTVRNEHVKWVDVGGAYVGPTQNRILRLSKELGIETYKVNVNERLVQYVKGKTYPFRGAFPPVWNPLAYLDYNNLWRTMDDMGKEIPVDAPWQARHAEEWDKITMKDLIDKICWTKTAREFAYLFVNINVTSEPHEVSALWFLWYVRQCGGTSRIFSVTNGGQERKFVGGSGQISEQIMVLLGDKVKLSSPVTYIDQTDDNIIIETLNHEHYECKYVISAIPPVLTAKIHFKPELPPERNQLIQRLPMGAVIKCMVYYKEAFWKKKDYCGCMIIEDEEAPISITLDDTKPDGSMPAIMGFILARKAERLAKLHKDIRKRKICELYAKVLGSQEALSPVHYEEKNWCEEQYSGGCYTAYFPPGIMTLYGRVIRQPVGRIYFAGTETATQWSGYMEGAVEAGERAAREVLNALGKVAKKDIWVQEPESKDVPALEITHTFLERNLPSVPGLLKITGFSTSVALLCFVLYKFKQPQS
Description: The ability (25 umol/kg/day) to inactivate monoamine oxidase (MAO) was tested on brain mitochondrial membranes of mice, for 3 days. Type of series: functional. Particulars: 72 h.

Series [5] deals with T3, Amine oxidase [flavin-containing] A (Mus musculus, UniProt Q64133).
T3 sequence (Q64133 whole entry): T2 sequence (Q64133 whole entry)
As to the kind of experiment: The ability (25 umol/kg/day) to inactivate monoamine oxidase A(MAO-A) was tested on brain mitochondrial membranes of mice, for 3 day. The series is classed as functional. Particulars: 72 h.

Series [6] has as its target T3, Amine oxidase [flavin-containing] A. As to the kind of experiment: The ability (124 umol/kg/day) to inactivate monoamine oxidase A(MAO-A) was tested on brain mitochondrial membranes of mice, for 3 day. Particulars: 72 h.
The target in series [7] is T1, Amine oxidase [flavin-containing] B. Description: The ability (124 umol/kg/day) to inactivate monoamine oxidaseB (MAO-B) was tested on brain mitochondrial membranes of mice for 3 day. Particulars: 72 h.
For series [8], the target named is T3, Amine oxidase [flavin-containing] A. As to the kind of experiment: The ability of the compound(25 umol/kg/day) to inactivate monoamine oxidase A(MAO-A) was tested on brain mitochondrial membranes of mice, for 3 day. Type of series: functional. To be noted: 72 h. In a few lines: (§1)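 Male ICR mice (25-35 g), 25 µmol/kg/day ip in sterile saline for 3 days, n = 3; killed day 4, 24 h after last dose. Whole-brain mitochondria isolated by differential centrifugation, lysed in ice-cold water, membranes in 10 mM phosphate pH 7.4. Membranes preincubated 30 min at 37 °C with buffer (total), 3 × 10^-8 M clorgyline (MAO-B), 3 × 10^-7 M deprenyl (MAO-A), or both (residual).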

A short description of series [9]: Residual activity was obtained. Type of series: functional. An outline of the steps:
as §1

Series [10] has as its target T2, Monoamine oxidase. Description: The ability of the compound(25 umol/kg/day) to inactivate monoamine oxidase (MAO) was tested on brain mitochondrial membranes of mice, for 3 days. Particulars: 72 h. The series is classed as functional. In a few lines:
as §1

Series [11] deals with T1, Amine oxidase [flavin-containing] B. As to the kind of experiment: The ability of the compound(25 umol/kg/day) to inactivate monoamine oxidase B (MAO-B) was tested on brain mitochondrial membranes of mice, for 3 day. Type of series: functional. To be noted: 72 h. In a few lines:
as §1

In the case of `C#CCN(C(=O)OC1=CCN(C)CC1)[C@@H](C)Cc1ccccc1`, the Activity is 3.35 nmol/min/mg in series [1], 0.2 nmol/min/mg in series [2], 3.75 nmol/min/mg on Monoamine oxidase [4] and 0.76 nmol/min/mg in [5]. For the same compound, the Ratio in [3] was 4.4.

As to `C#CCN(C(=O)OC1=CCN(C)CC1)[C@H](C)Cc1ccccc1`, the Activity in series [2] amounted to 0.45 nmol/min/mg; at Monoamine oxidase [4], 1.36 nmol/min/mg; in series [6], 1.1 nmol/min/mg; in series [7], 0.78 nmol/min/mg. Also, in [3], the Ratio turned out to be 0.63.

For the compound `C#CCN[C@H](C)Cc1ccccc1` [RNORDEPRENYL], in series [3], the Ratio is 0.71. Besides, the Activity is given as 1.07 nM in [8], 1.31 nM on Monoamine oxidase [10] and 0.68 nM in series [11]. The Residual activity in [9] was found to be 0.46 nM.

Regarding `C#CCN(C)[C@H](C)Cc1ccccc1` [SELEGILINE], in series [3], the Ratio is 0.72 and 0.66. Also, the Activity was 0.64 nM and 1.06 nM in [8]; 0.84 nM and 1.36 nM at Monoamine oxidase [10]; 0.46 nM and 0.7 nM in [11]. Also, the Residual activity in [9] is 0.24 nM and 0.44 nM.

The values above are taken from ChEMBL document CHEMBL1129413, “Synthesis and selective monoamine oxidase B-inhibiting properties of 1-methyl-1,2,3,6-tetrahydropyrid-4-yl carbamate derivatives: potential prodrugs of (R)- and (S)-nordeprenyl” (J Med Chem, 1996).
